Where two headings read alike, the source gives them in different places.
Key:
[1] = design: species or system female Sprague-Dawley rats; conditions: female, Sprague-Dawley, rat, in vivo
[2] = Single-dose subcutaneous serum pharmacokinetics, analysis of individual animals; type: in vivo, female Sprague-Dawley rats
Summary of the method: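 Three-month-old female rats (200–240 g), acclimated two weeks, n = 4, got one subcutaneous dose. Tail-vein blood was drawn at 0, 2, 5, 10, 20, 30, 60, 180 and 360 min, clotted at ambient temperature, spun 14,000 rpm 10 min refrigerated, and serum stored at −80°C. Immunoreactive hPTH(1-34) was measured by ELISA. Parameters came from individual animals; half-life was reported as geometric mean.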

[3] = 10 μg/kg (2.4 nmoles/kg) iv bolus dose; ref 10 (Jones et al.); cited from earlier work

**Q.** Which clearance [1] does the source give for `CC[C@H](C)[C@H](NC(=O)[C@H](CCC(=O)O)NC(=O)[C@H](CO)NC(=O)[C@@H](NC(=O)[C@@H](N)CO)C(C)C)C(=O)N[C@@H](CCC(N)=O)C(=O)N[C@@H](CC(C)C)C(=O)N[C@@H](CCSC)C(=O)N[C@@H](Cc1cnc[nH]1)C(=O)N[C@@H](CC(N)=O)C(=O)N[C@@H](CC(C)C)C(=O)NCC(=O)N[C@@H](CCCCN)C(=O)N[C@@H](Cc1cnc[nH]1)C(=O)N[C@@H](CC(C)C)C(=O)N[C@@H](CC(N)=O)C(=O)N[C@@H](CO)C(=O)N[C@@H](CCSC)C(=O)N[C@@H](CCC(=O)O)C(=O)N[C@@H](CCCN=C(N)N)C(=O)N[C@H](C(=O)N[C@@H](CCC(=O)O)C(=O)N[C@@H](Cc1c[nH]c2ccccc12)C(=O)N[C@@H](CC(C)C)C(=O)N[C@@H](CCCN=C(N)N)C(=O)N[C@@H](CCCCN)C(=O)N[C@@H](CCCCN)C(=O)N[C@@H](CC(C)C)C(=O)N[C@@H](CCC(N)=O)C(=O)N[C@@H](CC(=O)O)C(=O)N[C@H](C(=O)N[C@@H](Cc1cnc[nH]1)C(=O)N[C@@H](CC(N)=O)C(=O)N[C@@H](Cc1ccccc1)C(=O)O)C(C)C)C(C)C` [PTH(1-34), teriparatide] here?
**A.** 83 mL/min/kg

**Q.** What about the bioavailability ([1]; sc) of the same molecule?
**A.** 47%

**Q.** What about the half-life ([2]; female, Sprague-Dawley, rat, serum, sc, 19.4 nmoles/kg) of the same molecule?
**A.** 59 min

**Q.** And the “Time by which serum concentrations returned to background levels” value ([2]; single sc dose 19.4 nmoles/kg)?
**A.** ≤ 6 h

**Q.** What about the clearance [3] of the same molecule?
**A.** 98 mL/min/kg

From publication PMC4001804 (Journal of pharmaceutical sciences, 2014)
